Source: paper PMC8428381 (Journal of Virology, 2021)
Structures can show the parent of a compound that is named as a salt.

Key:
[1] = test system: SARS-CoV-2; details: by acting against TMPRSS2; cited from earlier work
[2] = target: T1, matriptase (Homo sapiens, UniProt Q9Y5Y6); test: Chromogenic enzyme inhibition assay, matriptase; type: biochemical
T1 sequence (Q9Y5Y6 615-854 limits assumed): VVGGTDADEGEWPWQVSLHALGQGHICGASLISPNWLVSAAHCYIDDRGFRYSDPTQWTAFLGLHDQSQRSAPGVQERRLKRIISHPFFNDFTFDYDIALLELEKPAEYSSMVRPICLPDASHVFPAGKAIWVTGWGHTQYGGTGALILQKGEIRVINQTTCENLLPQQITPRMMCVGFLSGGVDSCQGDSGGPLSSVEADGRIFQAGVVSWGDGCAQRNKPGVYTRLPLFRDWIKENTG
Outline: (§1)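 Serine protease domains (uPA, matriptase) expressed in Pichia pastoris X-33. 2 nM enzyme preincubated 15 min at 37°C with varied test compound in 0.01 M HEPES, 0.15 M NaCl, pH 7.4, 0.1% BSA. Substrate at about Km: S-2444 for uPA, S-2288 for matriptase. Initial rates read at 405 nm; IC50 from a sigmoidal nonlinear fit.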

[3] = target: plasma kallikrein (PK) (Homo sapiens, UniProt P03952); test: Chromogenic enzyme inhibition assay, plasma kallikrein; type: biochemical
Chain of plasma kallikrein (PK) (P03952 391-626 limits assumed): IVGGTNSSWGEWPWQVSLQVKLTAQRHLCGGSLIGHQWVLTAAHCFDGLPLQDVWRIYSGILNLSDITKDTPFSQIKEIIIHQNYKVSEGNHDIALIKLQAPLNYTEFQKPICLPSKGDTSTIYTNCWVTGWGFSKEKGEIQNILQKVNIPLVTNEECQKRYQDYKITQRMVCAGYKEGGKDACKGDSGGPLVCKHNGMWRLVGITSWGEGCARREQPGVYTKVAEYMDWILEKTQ

[4] = target: uPA (Homo sapiens, UniProt P00749, C299A/N322Q); test: Chromogenic enzyme inhibition assay, uPA serine protease domain; type: biochemical
Outline: as §1

[5] = target: factor XIa (FXIa) (Homo sapiens, UniProt P03951); test: Chromogenic enzyme inhibition assay, factor XIa; type: biochemical
Chain of factor XIa (FXIa) (P03951 388-623 limits assumed): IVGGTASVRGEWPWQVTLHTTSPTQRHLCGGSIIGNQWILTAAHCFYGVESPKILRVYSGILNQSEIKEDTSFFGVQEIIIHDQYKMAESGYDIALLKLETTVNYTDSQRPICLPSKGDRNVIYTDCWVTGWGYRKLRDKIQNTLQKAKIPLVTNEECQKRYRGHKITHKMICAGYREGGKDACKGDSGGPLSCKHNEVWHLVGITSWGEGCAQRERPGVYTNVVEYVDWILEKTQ
Outline: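 Recombinant FXIa serine protease domain expressed in Pichia pastoris X-33. 2 nM enzyme preincubated 15 min at 37°C with a range of test compound concentrations in 0.01 M HEPES, 0.15 M NaCl, pH 7.4, 0.1% BSA. Chromogenic substrate was then added at about its Km. Initial velocities were read at 405 nm, and IC50 came from a sigmoidal nonlinear fit.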

[6] = target: murine uPA (muPA) (Mus musculus, UniProt P06869); test: Chromogenic enzyme inhibition assay, murine uPA serine protease domain; type: biochemical
Chain of murine uPA (muPA) (P06869 180-426 limits assumed): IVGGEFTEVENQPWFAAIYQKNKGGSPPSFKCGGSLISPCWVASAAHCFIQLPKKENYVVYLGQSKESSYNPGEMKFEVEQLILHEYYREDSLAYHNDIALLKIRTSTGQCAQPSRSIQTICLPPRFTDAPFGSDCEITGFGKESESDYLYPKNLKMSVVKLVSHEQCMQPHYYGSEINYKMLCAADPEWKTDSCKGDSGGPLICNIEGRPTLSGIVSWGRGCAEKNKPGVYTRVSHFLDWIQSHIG
Outline: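 Mouse uPA serine protease domain, expressed as E. coli BL21(DE3) inclusion bodies, then refolded and purified. 2 nM enzyme preincubated 15 min at 37°C with varied test compound in 0.01 M HEPES, 0.15 M NaCl, pH 7.4, 0.1% BSA. S-2444 then added at about Km. Initial velocities read at 405 nm; IC50 from a sigmoidal nonlinear regression.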

Question: For `CN(C)C(=O)COC(=O)Cc1ccc(OC(=O)c2ccc(NC(=N)N)cc2)cc1` [camostat, camostat mesylate], which “SARS-CoV-2 infection of human lung cells” value [1] is on record?
Answer: Its value is “inhibits SARS-CoV-2 infection of human lung cells”.

Question: And the IC50 [2]?
Answer: The IC50 was 0.0211 ± 0.0035 µM.

Question: What about the IC50 [3] of the same compound?
Answer: Its IC50 is 0.0104 ± 0.0027 µM.

Question: And the IC50 [4]?
Answer: Its IC50 is 0.0864 ± 0.0094 µM.

Question: And the IC50 [5]?
Answer: The IC50 was 0.0441 ± 0.0011 µM.

Question: And the IC50 [6]?
Answer: Its IC50 is 0.1 ± 0.0419 µM.
